The values that follow come from ChEMBL document CHEMBL1125520, “Improved brain delivery of AZT using a glycosyl phosphotriester prodrug” (1992).

Experiment [1] deals with Mus musculus. In words: In Vivo detection in Mice plasma after oral administration of 41.63 mg/kg detected in the form of AZT 5`-P after 48 hr. Details: dose 41.63 mg/kg. Format: functional, organism-based.
Experiment [2] has as its system Mus musculus. In words: In Vivo detection in Mice brains after oral administration of 41.63 mg/kg detected in the form of AZT after 8 hr. Type of experiment: functional.
Experiment [3] deals with Mus musculus. Briefly: In Vivo detection in Mice brains after oral administration of 41.63 mg/kg detected in the form of AZT after 48 hr. Type of experiment: functional.
The test system of experiment [4] is Mus musculus. Briefly: In Vivo detection in Mice plasma after oral administration of 41.63 mg/kg detected in the form of AZT 5`-P after 0.5 hr. Format: functional, organism-based. Further details: dose 41.63 mg/kg.
The test system of experiment [5] is Mus musculus. Briefly: In Vivo detection in Mice plasma after oral administration of 41.63 mg/kg detected in the form of AZT after 48 hr. Type of experiment: functional, organism-based. Further details: dose 41.63 mg/kg.
In experiment [6] the test system is Mus musculus. In words: In Vivo detection in Mice plasma after oral administration of 41.63 mg/kg detected in the form of AZT 5`-P after 24 hr. Format: functional, organism-based. Further details: dose 41.63 mg/kg.
The species entered for experiment [7] is Mus musculus. In words: In Vitro detection by Gray and Whittaker method for the total internal nucleoside. Type of experiment: functional. Summed up: (§1)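 Crude synaptosomes from three mouse brains were prepared by Gray–Whittaker homogenization in 10% sucrose buffered with 5 mM Tris-HCl, pH 7.4. The 7000g pellet was resuspended and incubated with each nucleoside at 3 mM for 15 min at 37 °C, stopped by cold 10-fold dilution and washed twice. Internal nucleoside was extracted in acetonitrile–water (3:1) and measured by HPLC.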

The species entered for experiment [8] is Mus musculus. In words: In Vitro detection by Gray and Whittaker method for % of internalization by comparing with external nucleoside of 2000 nM/g. Type of experiment: functional. In short, it runs like this: as §1
Experiment [9] deals with Mus musculus. Briefly: In Vivo detection in Mice brains after oral administration of 41.63 mg/kg detected in the form of AZT 5`-P after 24 hr. Type of experiment: functional.
Experiment [10] deals with Mus musculus. In words: In Vivo detection in Mice brains after oral administration of 41.63 mg/kg detected in the form of AZT 5`-P after 2 hr. Type of experiment: functional.
Experiment [11] deals with Mus musculus. Briefly: In Vivo detection in Mice plasma after oral administration of 41.63 mg/kg detected in the form of AZT after 24 hr. Type of experiment: functional, organism-based. Details: dose 41.63 mg/kg.
In experiment [12] the test system is Mus musculus. Briefly: In Vivo detection in Mice plasma after oral administration of 41.63 mg/kg detected in the form of AZT 5`-P after 4 hr. Format: functional, organism-based. Further details: dose 41.63 mg/kg.
In experiment [13] the test system is Mus musculus. Briefly: In Vivo detection in Mice brains after oral administration of 41.63 mg/kg detected in the form of AZT 5`-P after 8 hr. Type of experiment: functional.
Experiment [14] concerns Mus musculus. In words: In Vivo detection in Mice brains after oral administration of 41.63 mg/kg detected in the form of AZT phosphodiester 2 after 8 hr. Type of experiment: functional.
For experiment [15], the system named is Mus musculus. In words: In Vivo detection of total AZT in Mice brains after oral administration of 41.63 mg/kg after 1 hr. Format: functional. In short, it runs like this:
(§2)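 Male Swiss mice (18–20 g) dosed orally with a 3 mM solution in […] vehicle; decapitated at 0.5–48 h. Brains were homogenized in acetonitrile-water (3:1), centrifuged at 6000g for 40 min at 4 °C, lyophilized, redissolved in water and filtered (0.45 µm). Reversed-phase C18 column-switching HPLC with diode-array detection; standard spiking; vehicle-fed controls. Three mice per point, triplicates.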

In experiment [16] the test system is Mus musculus. In words: In Vivo detection in Mice plasma after oral administration of 41.63 mg/kg detected in the form of AZT phosphodiester 2 after 8 hr. Type of experiment: functional, organism-based. Details: dose 41.63 mg/kg.
The test system of experiment [17] is Mus musculus. In words: In Vivo detection in Mice brains after oral administration of 41.63 mg/kg detected in the form of AZT 5`-P after 1 hr. Type of experiment: functional.
The subject of experiment [18] is Mus musculus. In words: In Vivo detection of total AZT in Mice plasma after oral administration of 58.33 mg/kg after 1 hr. Type of experiment: functional, organism-based. Further details: dose 58.33 mg/kg. Summed up: (§3)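 Male Swiss mice (18–20 g, six weeks old) given the test substance or vehicle ([…]) by gavage as a 3 mM solution (1.5 µmol/mouse). Aortic blood was collected into heparinized tubes at 0.5–48 h and centrifuged at 13000g for 10 min. Plasma was stored at -22 °C and analysed by HPLC. Three mice were used per time point, in triplicate. Values were not corrected for recovery.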

Experiment [19] deals with Mus musculus. Briefly: In Vivo detection in Mice plasma after oral administration of 58.33 mg/kg detected in the form of AZT 5`-P after 24 hr. Format: functional, organism-based. Further details: dose 58.33 mg/kg.
The subject of experiment [20] is Mus musculus. Briefly: In Vivo detection in Mice brains after oral administration of 58.33 mg/kg detected in the form of AZT 5`-P after 48 hr. Type of experiment: functional.
In experiment [21] the test system is Mus musculus. Briefly: In Vivo detection of total AZT in Mice plasma after oral administration of 58.33 mg/kg after 2 hr. Details: dose 58.33 mg/kg. Type of experiment: functional, organism-based. Summed up: as §3
The test system of experiment [22] is Mus musculus. Briefly: In Vivo detection in Mice plasma after oral administration of 58.33 mg/kg detected in the form of AZT after 4 hr. Type of experiment: functional, organism-based. Details: dose 58.33 mg/kg.
Experiment [23] deals with Mus musculus. Briefly: In Vivo detection in Mice plasma after oral administration of 58.33 mg/kg detected in the form of AZT 5`-P after 2 hr. Type of experiment: functional, organism-based. Further details: dose 58.33 mg/kg.
Experiment [24] concerns Mus musculus. Briefly: In Vivo detection in Mice brains after oral administration of 58.33 mg/kg detected in the form of AZT phosphodiester 3 after 1 hr. Format: functional.
In experiment [25] the test system is Mus musculus. In words: In Vivo detection in Mice plasma after oral administration of 58.33 mg/kg detected in the form of AZT phosphodiester 3 after 24 hr. Format: functional, organism-based. Details: dose 58.33 mg/kg. Summed up: as §3
The test system of experiment [26] is Mus musculus. In words: In Vivo detection in Mice plasma after oral administration of 58.33 mg/kg detected in the form of AZT after 48 hr. Type of experiment: functional, organism-based. Further details: dose 58.33 mg/kg. Summed up: as §3
Experiment [27] deals with Mus musculus. Briefly: In Vivo detection in Mice brains after oral administration of 58.33 mg/kg detected in the form of AZT 5`-P after 24 hr. Type of experiment: functional.
The subject of experiment [28] is Mus musculus. Briefly: In Vivo detection of total AZT in Mice brains after oral administration of 58.33 mg/kg after 1 hr. Format: functional. In short, it runs like this: as §2
The test system of experiment [29] is Mus musculus. In words: In Vivo detection of total AZT in Mice plasma after oral administration of 58.33 mg/kg after 24 hr. Further details: dose 58.33 mg/kg. Format: functional, organism-based. In short, it runs like this: as §3
For experiment [30], the system named is Mus musculus. Briefly: In Vivo detection in Mice plasma after oral administration of 58.33 mg/kg detected in the form of AZT phosphodiester 2 after 8 hr. Further details: dose 58.33 mg/kg. Type of experiment: functional, organism-based. In short, it runs like this:
as §3

Experiment [31] has as its system Mus musculus. Briefly: In Vivo detection in Mice brains after oral administration of 58.33 mg/kg detected in the form of AZT 5`-P after 2 hr. Format: functional.
Experiment [32] deals with Mus musculus. In words: In Vivo detection in Mice plasma after oral administration of 20 mg/kg detected in the form of AZT phosphodiester 2 after 0.5 hr. Type of experiment: functional, organism-based. Further details: dose 20 mg/kg.
Experiment [33] has as its system Mus musculus. Briefly: In Vivo detection in Mice brains after oral administration of 58.33 mg/kg detected in the form of AZT after 1 hr. Format: functional.
Experiment [34] relates to Mus musculus. Briefly: In Vivo detection of total AZT in Mice plasma after oral administration of 58.33 mg/kg after 0.5 hr. Format: functional, organism-based. Details: dose 58.33 mg/kg. In short, it runs like this:
as §3

Experiment [35] deals with Mus musculus. In words: In Vivo detection in Mice plasma after oral administration of 58.33 mg/kg detected in the form of AZT phosphodiester 2 after 4 hr. Format: functional, organism-based. Details: dose 58.33 mg/kg. In short, it runs like this:
as §3

The subject of experiment [36] is Mus musculus. In words: In Vivo detection in Mice plasma after oral administration of 58.33 mg/kg detected in the form of AZT phosphodiester 2 after 1 hr. Type of experiment: functional, organism-based. Details: dose 58.33 mg/kg. Summed up: as §3
Experiment [37] relates to Mus musculus. Briefly: In Vivo detection in Mice brains after oral administration of 58.33 mg/kg detected in the form of AZT phosphodiester 2 after 48 hr. Format: functional.
The subject of experiment [38] is Mus musculus. Briefly: In Vivo detection in Mice brains after oral administration of 58.33 mg/kg detected in the form of AZT phosphodiester 3 after 8 hr. Format: functional.

The structures appear in SMILES notation.

As to `Cc1cn([C@H]2C[C@H](N=[N+]=[N-])[C@@H](COP(=O)(O)OCCO[C@H]3O[C@H](CO)[C@@H](O)[C@H](O)[C@@H]3O)O2)c(=O)[nH]c1=O`, the Plasma content with Mus musculus [1] was 17.9 nM ml-1; in the experiment on Mus musculus [4], 20.4 nM ml-1; in the experiment on Mus musculus [5], 0 nM ml-1; in the experiment with Mus musculus [6], 26.8 nM ml-1; with Mus musculus [11] it was 0 nM ml-1; with Mus musculus [12], 6.7 nM ml-1. Moreover, the Plasma content in the experiment with Mus musculus [16] stood at 0 nM ml-1. Moreover, the Brain content came out at 0.9 nmol/g in the experiment with Mus musculus [2]; 0.8 nmol/g in the experiment with Mus musculus [3]; 8.3 nM/g in the experiment filed under Mus musculus [7]; 56.5 nmol/g in the experiment on Mus musculus [9]; 19.8 nM ml-1 with Mus musculus [10]; 33.3 nmol/g in the experiment with Mus musculus [13]. Moreover, the Brain content in the experiment with Mus musculus [14] came out at 8.9 nmol/g; in the experiment on Mus musculus [15], 97.7 nmol/g; with Mus musculus [17] it was 79.3 nmol/g. In addition, in the experiment filed under Mus musculus [8], the Internalisation is listed as 0.1%.

With `CCCCCCCCCCCCCCCCOP(=O)(OCCO[C@H]1O[C@H](CO)[C@@H](O)[C@H](O)[C@@H]1O)OCC1OC(n2cc(C)c(=O)[nH]c2=O)CC1N=[N+]=[N-]` (stereo not given in full), the Plasma content in the experiment with Mus musculus [18] was 14 nM ml-1; in the experiment with Mus musculus [19] it was 28.5 nM ml-1; in the experiment on Mus musculus [21], 5.4 nM ml-1; in the experiment with Mus musculus [22] it was 2.3 nM ml-1; with Mus musculus [23], 4 nM ml-1; with Mus musculus [25], 0 nM ml-1. In addition, the Plasma content with Mus musculus [26] came out at 0 nM ml-1; in the experiment on Mus musculus [29], 28.5 nM ml-1; in the experiment with Mus musculus [30], 0 nM ml-1; in the experiment on Mus musculus [32], 0 nM ml-1; with Mus musculus [34], 13.7 nM ml-1; in the experiment on Mus musculus [35] it was 0 nM ml-1. Besides, the Plasma content in the experiment with Mus musculus [36] came out at 0 nM ml-1. For the same compound, the Brain content came to 58.6 nmol/g with Mus musculus [20]; 567.8 nM/g in the experiment filed under Mus musculus [7]; 0 nmol/g in the experiment with Mus musculus [24]; 81.3 nmol/g with Mus musculus [27]; 156.7 nM ml-1 in the experiment with Mus musculus [28]; 133 nmol/g with Mus musculus [31]. The Brain content in the experiment on Mus musculus [33] came to 1.5 nmol/g; in the experiment with Mus musculus [37], 3.8 nmol/g; in the experiment on Mus musculus [38], 0 nM ml-1. The compound further registered an Internalisation in the experiment filed under Mus musculus [8] of 6.24%.
